Assay outcomes from PubChem.
Only some compounds are listed: those with a hit (about 1.6% of all), similar ones and a draw of the others.
Dynein cargo inh: blocks dynein driven cargo transport along microtubules | z-score, hits read low | hit rate 0.47% among 220,000 | 3617.4 mouse cells, GR-EGFP nuclear translocation imaging; test concentration mostly 20 µM; stimulated with dexamethasone, 1 µM; hits give low values | AID 1381;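 active = plate z-score of nuclear minus cytoplasmic receptor signal below a set negative limit, without overly bright fluorescence or cell loss, cut at about -3.5 in these data, passing the limit was not always enough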;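 also: z-score of nuclear minus cytoplasmic ring GR-EGFP intensity difference per well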
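Also added – dexamethasone, 1.0 µM final · Buffer or medium – tet-free, stripped-serum medium · Schedule – induction 48 h, compound 1 h, agonist 30 min · Detection – formaldehyde fixation, Hoechst nuclear stain, 10x automated fluorescence imaging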
ABHD5-PLIN5 inh: ABHD5-PLIN5 protein interaction inhibition; inhibition, % at 4 µM; AID 602281; Split G. princeps luciferase complementation, luminescence, 4 h; hit rate 0.78% among 360,000;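 active = inhibition above the mean inhibition across every tested compound plus 3 SD, cut at about 22% in these data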
TLR4 MyD88 comp: blocks binding of human TLR4 to MyD88. HeLa CL3-4 TLR4/MyD88 BLA complementation, FRET ratio. inhibition, % at 8.4 µM. hit rate 0.18% among 200,000; in the data active = inhibition above about 25%
TLR9-MyD88 inh: TLR9-MyD88 interaction inhibition. Q9NR96+Q99836. CHO BLA complementation TLR9-MyD88, CCF4 FRET ratio. inhibition, % at 4.98 µM. hit rate 0.21% among 340,000. AID 504734;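 active = inhibition above the mean over all tested compounds plus 3 SD, cut at about 21% in these data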
B2AR ag: agonists of human beta-2 adrenergic receptor inducing internalization. P07550. Am2.2-beta2AR cells, FAP receptor internalization, flow cytometry. response, % (test concentration not listed). hit rate 0.43% among 340,000. AID 504454;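 active = response above a set limit, near 3 SD of response in nonfluorescent compounds, cut at about 42% in these data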
NOD2 RIPK2 PPI: NOD2-RIPK2 protein interaction inhibition; AID 624267; O43353; hit rate 0.38% among 360,000; inhibition, % at 4.98 µM; CHO BLA complementation NOD2-RIPK2, CCF4 ratio; in the data active = inhibition above about 21%
ABHD5-PLIN5 conf: ABHD5-PLIN5 interaction inhibition, confirmed | hit rate 67% among 2,200 | biochemical ABHD5-PLIN5 interaction, luminescence | inhibition, % at 4 µM | shares compounds with ABHD5-PLIN5 inh | AID 651612; in the data active = inhibition above about 23%
HNF4 counter: active in HNF4 split-luciferase counter-screen for ABHD5-PLIN5 inhibitors; shares compounds with ABHD5-PLIN5 inh; HNF4 dimerization, luminescence, biochemical; inhibition, % at 4 µM; hit rate 77% among 2,200; AID 651674;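 active = mean inhibition across replicate wells exceeding the computed hit threshold, cut at about 13% in these data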;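 also: light from luciferase halves that rejoin when HNF4 fusion proteins dimerize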
Target sequence (P41235 whole entry, looked up, the tested form may be a part): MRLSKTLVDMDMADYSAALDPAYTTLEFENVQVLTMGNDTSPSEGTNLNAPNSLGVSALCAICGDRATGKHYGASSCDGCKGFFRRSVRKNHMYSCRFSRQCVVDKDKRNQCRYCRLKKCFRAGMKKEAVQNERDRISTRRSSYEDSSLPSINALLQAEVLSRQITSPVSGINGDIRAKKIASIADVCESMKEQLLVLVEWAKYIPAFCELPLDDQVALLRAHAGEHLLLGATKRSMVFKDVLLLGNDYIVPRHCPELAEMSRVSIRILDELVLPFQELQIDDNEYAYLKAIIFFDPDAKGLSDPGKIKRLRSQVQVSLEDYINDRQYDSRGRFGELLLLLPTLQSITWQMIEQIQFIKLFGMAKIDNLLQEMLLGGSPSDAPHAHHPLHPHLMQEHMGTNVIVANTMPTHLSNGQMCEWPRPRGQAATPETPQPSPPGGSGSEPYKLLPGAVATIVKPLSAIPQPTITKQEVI
NOD2-RIPK2 conf: NOD2-RIPK2 interaction inhibition confirmed. shares compounds with NOD2 RIPK2 PPI. CHO cells, NOD2-RIPK2 BLA complementation, CCF4 FRET. inhibition, % at 4.98 µM. hit rate 70% among 1,200. AID 624370;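 active = mean inhibition across replicates above a set limit taken from the earlier primary screen, cut at about 21% in these data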
BLA counter: NOD2-RIPK2 counterscreen BLA reporter activity; shares compounds with NOD2 RIPK2 PPI; CHO BLA reporter, CCF4 FRET ratio; inhibition, % at 4.98 µM; hit rate 57% among 1,200; AID 624371;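 active = mean inhibition above the low-control mean inhibition plus three low-control SD, cut at about 11% in these data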
Large screens that a line does not name were inactive (follow-up assays come after a bar, where shown).

CCOC(=O)[C@]12Cc3cc(Cl)ccc3[C@H]1N(C1CCCCC1)C(=O)c1ccccc12	ABHD5-PLIN5 inh 51, NOD2 RIPK2 PPI 66 (no result: Dynein cargo inh, TLR4 MyD88 comp, TLR9-MyD88 inh, B2AR ag) | ABHD5-PLIN5 conf 40 | HNF4 counter 39 | NOD2-RIPK2 conf 68 | BLA counter inactive
COC(=O)[C@@H]1[C@@H](C(=O)OC)C2(c3ccccc3-c3ccccc32)N(c2ccc(Cl)cc2)N1C#N	ABHD5-PLIN5 inh 78, NOD2 RIPK2 PPI 71 | ABHD5-PLIN5 conf 97 | HNF4 counter 96 | NOD2-RIPK2 conf 68 | BLA counter inactive
COc1ccc(CN2Cc3cnnn3-c3ccccc3C2C#N)cc1 (stereo unspecified)	ABHD5-PLIN5 inh 58, NOD2 RIPK2 PPI 45 (no result: Dynein cargo inh, TLR4 MyD88 comp) | ABHD5-PLIN5 conf 91 | HNF4 counter 89 | NOD2-RIPK2 conf inactive | BLA counter inactive
CCOC(=O)[C@]12Cc3cc(OC)ccc3[C@H]1N(C)C(=O)c1ccccc12	none (no result: Dynein cargo inh, TLR4 MyD88 comp, TLR9-MyD88 inh, B2AR ag)
CCC1CCC(C)N(N=O)C1 (stereo unspecified)	none (no result: Dynein cargo inh, TLR4 MyD88 comp)
COc1ccc(-n2c(O)c(/C=C3\C=Nc4ccc(Br)cc43)c(=O)[nH]c2=O)c(OC)c1	none (no result: Dynein cargo inh, TLR4 MyD88 comp)
COc1ccc(CNCCc2ccc(Cl)cc2)c(OC)c1OC	none (no result: Dynein cargo inh, TLR4 MyD88 comp)
COc1ccc(-n2c(O)c(/C=C3\C=Nc4ccc(Br)cc43)c(=O)[nH]c2=O)cc1	ABHD5-PLIN5 inh 36 (no result: Dynein cargo inh, TLR4 MyD88 comp) | ABHD5-PLIN5 conf 36 | HNF4 counter 29
CC12CCC(=O)C=C1CC(O)C1C2CCC2(C)C1CCC2(C)O (stereo unspecified)	none (no result: Dynein cargo inh, TLR4 MyD88 comp)
CCCCCN1C(=O)c2cc(OC)ccc2[C@@]2(C(=O)OCC)Cc3cc(Cl)ccc3[C@@H]12	ABHD5-PLIN5 inh 39, NOD2 RIPK2 PPI 46 (no result: Dynein cargo inh, TLR4 MyD88 comp, TLR9-MyD88 inh, B2AR ag) | ABHD5-PLIN5 conf 27 | HNF4 counter 30 | NOD2-RIPK2 conf 44 | BLA counter inactive
O=C1NC(=S)NC(=O)C12C(c1ccc(F)cc1)NC(=S)NC2c1ccc(F)cc1 (stereo unspecified)	ABHD5-PLIN5 inh 24 | ABHD5-PLIN5 conf 79 | HNF4 counter 63
Cc1ccc(C2NC(=S)NC(c3ccc(C)cc3)C23C(=O)NC(=O)NC3=O)cc1 (stereo unspecified)	none
COC(=O)C1=C(C(=O)OC)C2OC1c1cc3ccccc3cc12	ABHD5-PLIN5 inh 81, NOD2 RIPK2 PPI 88 (no result: Dynein cargo inh, TLR4 MyD88 comp) | ABHD5-PLIN5 conf 78 | HNF4 counter 109 | NOD2-RIPK2 conf 86 | BLA counter 19
CCOC(=O)[C@]12Cc3cc(Cl)ccc3[C@H]1N(C(C)C)C(=O)c1ccccc12	ABHD5-PLIN5 inh 33, NOD2 RIPK2 PPI 30 (no result: Dynein cargo inh, TLR4 MyD88 comp, TLR9-MyD88 inh, B2AR ag) | ABHD5-PLIN5 conf 25 | HNF4 counter 29 | NOD2-RIPK2 conf 67 | BLA counter inactive
C[C@@H]1CN([C@H](C)CO)C(=O)CCCn2nncc2CO[C@H]1CN(C)C(=O)Oc1ccccc1	none (no result: Dynein cargo inh, TLR4 MyD88 comp, B2AR ag)
O=C1CC(c2ccccc2)CN1 (stereo unspecified)	none (no result: TLR4 MyD88 comp)
O=C1N[C@H](Cc2ccccc2)C(=O)N2[C@@H]3[C@H](C[C@@H]12)c1ccccc1N3OOSc1ccccc1	none (no result: Dynein cargo inh, TLR4 MyD88 comp)
CCOC(=O)[C@]12Cc3cc(OC)ccc3[C@H]1N(C1CCCCC1)C(=O)c1ccccc12	ABHD5-PLIN5 inh 40, NOD2 RIPK2 PPI 50 (no result: Dynein cargo inh, TLR4 MyD88 comp, TLR9-MyD88 inh, B2AR ag) | ABHD5-PLIN5 conf inactive | HNF4 counter 32 | NOD2-RIPK2 conf 62 | BLA counter inactive
COc1ccc(CN2Cc3cnnn3-c3ccccc3C2c2ccccc2)cc1 (stereo unspecified)	none (no result: Dynein cargo inh, TLR4 MyD88 comp)
